Holding throughout (type): cell-based
The target in test [1] is T1, Adenosine receptor A2b (Homo sapiens) (UniProt P29275).
T1 sequence (whole entry): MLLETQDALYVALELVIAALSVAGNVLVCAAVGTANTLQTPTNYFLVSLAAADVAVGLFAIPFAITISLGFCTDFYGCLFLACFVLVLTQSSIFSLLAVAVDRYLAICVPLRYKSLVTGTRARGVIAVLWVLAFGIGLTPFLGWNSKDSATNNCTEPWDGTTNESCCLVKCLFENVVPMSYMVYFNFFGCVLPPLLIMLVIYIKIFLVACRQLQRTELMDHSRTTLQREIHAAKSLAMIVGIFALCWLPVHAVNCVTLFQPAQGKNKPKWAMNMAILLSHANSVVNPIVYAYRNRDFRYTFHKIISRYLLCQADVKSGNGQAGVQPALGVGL
Description: Displacement of [3H]DPCPX from human adenosine A2B receptor expressed in HEK293 cells at 0.1 uM by liquid scintillation counting. Put shortly:
(§1)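 HEK-293 membranes (18 μg) were incubated with [3H]DPCPX (35 nM) at 25 °C for 30 min, with six concentrations from 0.1 nM to 1 μM. Nonspecific binding was defined with 400 μM NECA. Filters were washed six times with ice-cold buffer and counted by scintillation. Ki (Cheng–Prusoff) is mean ± SEM, n=3; % displacement at 0.1 μM is n=2.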

Test [2] addresses T2, Adenosine receptor A2a (Homo sapiens, UniProt P29274). Description: Displacement of [3H][…] from human adenosine A2A receptor expressed in human HeLa cells at 0.1 uM by liquid scintillation counting. In short, it runs like this: (§2)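 Nonspecific binding was defined with 50 μM NECA. Filters were washed four times with ice-cold buffer, then counted by scintillation. Ki (Cheng–Prusoff) is mean ± SEM, n=3; % displacement at 0.1 μM is n=2.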

Test [3] addresses T3, Adenosine receptor A3 (Homo sapiens) (UniProt P0DMS8).
T3 sequence (whole entry): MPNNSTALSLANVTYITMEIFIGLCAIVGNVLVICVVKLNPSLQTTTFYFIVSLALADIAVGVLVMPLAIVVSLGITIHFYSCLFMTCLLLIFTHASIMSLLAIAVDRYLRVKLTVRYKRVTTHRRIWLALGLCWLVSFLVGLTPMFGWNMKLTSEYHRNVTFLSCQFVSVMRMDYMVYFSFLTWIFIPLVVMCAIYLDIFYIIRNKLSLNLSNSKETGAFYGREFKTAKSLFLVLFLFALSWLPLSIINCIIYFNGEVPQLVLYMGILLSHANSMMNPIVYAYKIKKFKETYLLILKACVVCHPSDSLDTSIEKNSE
Description: Displacement of [3H]NECA from human adenosine A3 receptor expressed in human HeLa cells at 0.1 uM by liquid scintillation counting. In short, it runs like this:
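HeLa membranes (90 μg) carrying hA3AR were incubated with [3H]NECA (30 nM) at 25 °C for 180 min, with six concentrations from 0.1 nM to 1 μM. Nonspecific binding was defined with 100 μM R-PIA. Filters were washed six times and counted by scintillation. Ki (Cheng–Prusoff) is mean ± SEM, n=3; % displacement at 0.1 μM is n=2.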

Test [4] concerns the target T4, Adenosine receptor A1 (Homo sapiens, UniProt P30542).
T4 sequence (P30542 whole entry): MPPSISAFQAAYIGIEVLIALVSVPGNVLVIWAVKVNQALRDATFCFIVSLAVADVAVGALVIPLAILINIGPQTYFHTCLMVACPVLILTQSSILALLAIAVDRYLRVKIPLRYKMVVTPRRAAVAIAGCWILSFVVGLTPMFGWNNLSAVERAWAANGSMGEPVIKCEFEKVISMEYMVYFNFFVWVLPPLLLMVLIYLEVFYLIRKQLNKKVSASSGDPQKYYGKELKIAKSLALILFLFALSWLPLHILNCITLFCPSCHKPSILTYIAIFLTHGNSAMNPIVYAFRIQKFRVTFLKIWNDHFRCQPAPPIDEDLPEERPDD
Briefly: Displacement of [3H]DPCPX from human adenosine A1 receptor expressed in CHO cells by liquid scintillation counting. Put shortly:
(§3)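 Transfected CHO cell membranes (15 μg) were incubated with [3H]DPCPX at 25 °C for 60 min, with six test concentrations from 0.1 nM to 1 μM. Nonspecific binding was defined with 10 μM R-PIA. Filters were washed four times with ice-cold buffer before scintillation counting. Ki (Cheng–Prusoff) is mean ± SEM, n=3; % displacement at 0.1 μM is n=2.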

The target of test [5] is T2, Adenosine receptor A2a. Description: Displacement of [3H][…] from human adenosine A2A receptor expressed in human HeLa cells by liquid scintillation counting. Put shortly: as §2
In test [6] the target is T5, Adenosine receptor A3 (Homo sapiens, UniProt P0DMS8).
T5 sequence (P0DMS8 whole entry): T3 sequence (whole entry)
Description: Displacement of [3H]NECA from human adenosine A3 receptor expressed in human HeLa cells by liquid scintillation counting. The settings on record: read-out: Ki. Put shortly: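 HeLa membranes (90 μg) carrying hA3AR were incubated with [3H]NECA (30 nM) at 25 °C for 180 min, with six concentrations from 0.1 nM to 1 μM. Nonspecific binding was defined with 100 μM R-PIA. Filters were washed six times and counted by scintillation.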

The target of test [7] is T6, Adenosine receptor A2b (Homo sapiens, UniProt P29275).
T6 sequence (P29275 whole entry): T1 sequence (whole entry)
Briefly: Displacement of [3H]DPCPX from human adenosine A2B receptor expressed in HEK293 cells by liquid scintillation counting. In short, it runs like this:
as §1

Test [8] deals with T7, Adenosine receptor A1 (Homo sapiens) (UniProt P30542).
T7 sequence (whole entry): T4 sequence (P30542 whole entry)
Briefly: Displacement of [3H]DPCPX from human adenosine A1 receptor expressed in CHO cells at 0.1 uM by liquid scintillation counting. Put shortly: as §3

T2 sequence (P29274 whole entry): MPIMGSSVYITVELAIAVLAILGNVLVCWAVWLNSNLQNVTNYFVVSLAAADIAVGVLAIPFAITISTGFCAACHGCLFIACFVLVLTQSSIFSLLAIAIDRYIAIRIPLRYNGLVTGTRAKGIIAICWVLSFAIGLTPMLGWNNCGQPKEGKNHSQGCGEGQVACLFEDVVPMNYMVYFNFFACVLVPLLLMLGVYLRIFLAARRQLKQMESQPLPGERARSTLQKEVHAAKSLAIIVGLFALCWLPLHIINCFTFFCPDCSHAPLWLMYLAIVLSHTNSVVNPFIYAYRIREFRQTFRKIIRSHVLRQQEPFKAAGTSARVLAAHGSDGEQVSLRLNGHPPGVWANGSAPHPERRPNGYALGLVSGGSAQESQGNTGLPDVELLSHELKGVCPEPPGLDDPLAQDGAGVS

As to `CCCC(=O)Nc1cc(-c2ccsc2)nc(-c2ccsc2)n1`, the figures for the inhibition in test [1], in test [2] and in test [3] were 21%, 23% and 11%, respectively. For the same compound, the Ki in test [4] was 65.1 nM.
As to `CCC(=O)Nc1cc(-c2ccsc2)nc(-c2ccsc2)n1`, the Ki in test [5] came out at 63.5 nM; in test [6], 64.2 nM; in test [7], 165 nM; in test [4] it was 39.4 nM.
As for `CC(=O)Nc1cc(-c2cccs2)nc(-c2cccs2)n1`, the inhibitory constant (Ki) in test [5] is 24.6 nM; in test [6], 8 nM. Also, the inhibition in test [8] worked out at 19%; in test [1], 23%.
As to `CCCC(=O)Nc1nc(-c2ccsc2)cc(-c2ccsc2)n1`, the Ki worked out at 4570 nM in test [5] and 85.7 nM in test [4]. The inhibition in test [1] stood at 12%; in test [3] it was 2%.
In the case of `CCCC(=O)Nc1cc(-c2ccc(F)cc2)nc(-c2ccc(F)cc2)n1`, the Ki worked out at 1830 nM in test [5], 34.8 nM in test [6] and 82.3 nM in test [4]. This compound showed an inhibition in test [1] of 2%.
With `CC(=O)Nc1cc(-c2ccccc2)nc(-c2ccccc2)n1`, the Ki in test [5] is 255 nM; in test [6], 12.1 nM; in test [4] it was 31.2 nM. In test [1], this compound returned an inhibition of 19%.
Take `CCCC(=O)Nc1cc(-c2ccco2)nc(-c2ccco2)n1`: the inhibition constant (Ki) in test [5] amounted to 5.7 nM; in test [6], 9.9 nM; in test [7], 16.4 nM; in test [4] it was 7.8 nM.
As to `CCCC(=O)Nc1cc(-c2ccccc2OC)nc(-c2ccccc2OC)n1`, the Ki in test [6] came out at 110 nM; in test [4], 41.3 nM. Besides, the results for the inhibition in test [1] and in test [2] were 3% and 14%, respectively.
As for `CCC(=O)Nc1cc(-c2ccc(C)cc2)nc(-c2ccc(C)cc2)n1`, the Ki in test [6] is 18.3 nM; in test [4], 36.9 nM. For the same compound, the inhibition was determined as 2% in test [1] and 1% in test [2].
For `CCCC(=O)Nc1nc(-c2ccc3c(c2)OCO3)cc(-c2ccc3c(c2)OCO3)n1`, the Ki came to 751 nM in test [6] and 678 nM in test [4]. Besides, the inhibition in test [1] was 1%; in test [2], 8%.
`CC(=O)Nc1cc(-c2ccoc2)nc(-c2ccoc2)n1`: the Ki was found to be 74 nM in test [5], 10.1 nM in test [6] and 302 nM in test [7]. The inhibition in test [8] was determined as 1%.
Turning to `CCCC(=O)Nc1cc(-c2ccccc2)nc(-c2ccccc2)n1`, the Ki was determined as 103 nM in test [5], 171 nM in test [6] and 19.5 nM in test [4]. This compound displayed an inhibition in test [1] of 1%.
The corresponding values for `CCC(=O)Nc1cc(-c2ccccc2F)nc(-c2ccccc2F)n1` are 103 nM, 160 nM, 31.6 nM and 16%.
For `CCC(=O)Nc1cc(-c2cccs2)nc(-c2cccs2)n1` the same measures were 114 nM, 21.8 nM, 32.9 nM and 17%.
The corresponding values for `CCCC(=O)Nc1cc(-c2cccs2)nc(-c2cccs2)n1` are 153 nM, 23 nM, 33.3 nM and 8%.
As for `CCCC(=O)Nc1nc(-c2ccccc2F)cc(-c2ccccc2F)n1`, the Ki in test [5] was 647 nM; in test [4], 23.5 nM. Moreover, the inhibition in test [1] was determined as 6%; in test [3], 15%.
With `CC(=O)Nc1cc(-c2ccc(F)cc2)nc(-c2ccc(F)cc2)n1`, the Ki is 1330 nM in test [5] and 16.7 nM in test [6]. The inhibition was 15% in test [8] and 1% in test [1].
As to `CCCC(=O)Nc1cc(-c2ccc3c(c2)OCO3)nc(-c2ccc3c(c2)OCO3)n1`, the inhibition constant Ki in test [6] is 59 nM; in test [4] it was 9.7 nM. Further, the inhibition in test [1] is 16%; in test [2], 22%.
The corresponding values for `CCC(=O)Nc1cc(-c2ccccc2OC)nc(-c2ccccc2OC)n1` are 23.2 nM, 113 nM, 7% and 22%.
As for `CCC(=O)Nc1nc(-c2ccc3c(c2)OCO3)cc(-c2ccc3c(c2)OCO3)n1`, the results for the inhibition constant (Ki) in test [6] and in test [4] were 127 nM and 535 nM, respectively. Further, the inhibition amounted to 1% in test [1] and 16% in test [2].
The corresponding values for `CCCC(=O)Nc1nc(-c2ccc(C)cc2)cc(-c2ccc(C)cc2)n1` are 131 nM, 3760 nM, 10% and 2%.
As to `CCCC(=O)Nc1nc(-c2cccs2)cc(-c2cccs2)n1`, the inhibitory constant (Ki) in test [5] was found to be 201 nM; in test [4], 255 nM. In addition, the inhibition in test [1] turned out to be 3%; in test [3], 24%.
In the case of `CC(=O)Nc1cc(-c2ccsc2)nc(-c2ccsc2)n1`, the inhibitory constant (Ki) in test [5] was found to be 39.8 nM; in test [6], 20.2 nM. For the same compound, the inhibition came to 13% in test [8] and 16% in test [1].
`CC(=O)Nc1cc(-c2ccccc2F)nc(-c2ccccc2F)n1`: the inhibition constant Ki in test [5] came out at 73.8 nM; in test [6], 18.1 nM. Besides, the inhibition in test [8] was 17%; in test [1], 21%.
For the compound `CCCC(=O)Nc1cc(-c2ccccc2F)nc(-c2ccccc2F)n1`, the Ki was found to be 142 nM in test [5], 135 nM in test [6] and 18.7 nM in test [4]. In addition, in test [1], the inhibition came out at 9%.
With `CCCC(=O)Nc1cc(-c2ccoc2)nc(-c2ccoc2)n1`, the results for the inhibitory constant (Ki) in test [5] and in test [4] were 544 nM and 65.1 nM, respectively. Further, the inhibition in test [1] was determined as 1%; in test [3], 3%.
Take `CCCC(=O)Nc1cc(/C=C/c2ccccc2)nc(/C=C/c2ccccc2)n1`: the inhibition in test [8] is 1%; in test [1] it was 8%; in test [2] it was 1%; in test [3], 25%.
Turning to `CCC(=O)Nc1cc(-c2ccc(F)cc2)nc(-c2ccc(F)cc2)n1`, the inhibitory constant (Ki) turned out to be 429 nM in test [5], 12.1 nM in test [6] and 83.9 nM in test [4]. In addition, the inhibition in test [1] turned out to be 1%.
On to `CC(=O)Nc1nc(-c2ccccc2)cc(-c2ccccc2)n1`, for which the inhibition in test [8] came out at 17%; in test [1], 6%; in test [2], 11%; in test [3], 13%.
For `CC(=O)Nc1nc(-c2ccsc2)cc(-c2ccsc2)n1` the same measures were 2%, 1%, 2% and 1%.
Regarding `CC(=O)Nc1cc(-c2ccc3c(c2)OCO3)nc(-c2ccc3c(c2)OCO3)n1`, the values for the inhibition constant Ki in test [5], in test [6] and in test [4] were 3350 nM, 3.3 nM and 17.7 nM, respectively. Also, the inhibition in test [1] came out at 2%.

The values above are taken from ChEMBL document CHEMBL1649418, “Pyrimidine derivatives as potent and selective A3 adenosine receptor antagonists” (J Med Chem, 2011).
